Test results: paper PMC8842743 (Journal of Alzheimer's Disease Reports, 2022)

Key:
healthy subjects = assay: Clinical safety: adverse events, ECG, laboratory tests; assay type: in vivo, human
[1] = system: PDAPP primary cortical neurons; assay: PDAPP neuronal cytotoxicity; assay type: cell-based, mouse
Summary of the method: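 Primary cortical neurons from gestational-day-16 PDAPP (APP V717F) embryos were grown at 15×10^4 cells/well in DMEM/F12 (1:1) with B27. Cells were exposed to test compound for 24 h at 37°C. Viability was read by MTT assay as absorbance at 595 nm.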

patients with mild AD = settings: Phase II study; cited from earlier work
[2] = target: T1, Renin recombinant human enzyme (Homo sapiens, UniProt P00797); assay: Renin FRET assay; assay type: biochemical; settings: read-out: Renin FRET Assay Absolute IC50; n = 1/2; value (SD)
T1 sequence (P00797 67-406): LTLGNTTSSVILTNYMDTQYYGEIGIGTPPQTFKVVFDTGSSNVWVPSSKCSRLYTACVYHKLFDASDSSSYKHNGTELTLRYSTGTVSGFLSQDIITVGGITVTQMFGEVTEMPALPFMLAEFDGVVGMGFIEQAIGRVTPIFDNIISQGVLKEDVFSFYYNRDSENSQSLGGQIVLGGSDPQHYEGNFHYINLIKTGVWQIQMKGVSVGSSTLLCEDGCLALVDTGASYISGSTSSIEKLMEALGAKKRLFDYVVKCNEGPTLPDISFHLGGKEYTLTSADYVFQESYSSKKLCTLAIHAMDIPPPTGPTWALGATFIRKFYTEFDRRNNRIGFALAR

IC50 [2]: > 14 µM
Compound: COc1cnc(C(=O)Nc2ccc(F)c([C@]34CN(c5ncc(F)cn5)C[C@H]3CSC(N)=N4)c2)cn1 [LY3202626]
tolerability (healthy subjects; Phase 1 study): generally well tolerated
clinical laboratory tests, including liver functions tests (healthy subjects; healthy subjects, Phase 1): no clinically significant findings
electrocardiograms (including QTc interval), ophthalmologic examinations, alertness and attention (healthy subjects; healthy subjects, Phase 1): no clinically significant changes
Abnormal dreams: number of adverse events (number of subjects) (healthy subjects; multiple doses 1 mg, N = 9): 1 (1)
Burning sensation: number of adverse events (number of subjects) (healthy subjects; multiple doses 1 mg, N = 9): 1 (1)
Constipation: number of adverse events (number of subjects) (healthy subjects; multiple doses 1 mg, N = 9): 0 (0)
Dizziness: number of adverse events (number of subjects) (healthy subjects; multiple doses 1 mg, N = 9): 0 (0)
Dysgeusia: number of adverse events (number of subjects) (healthy subjects; multiple doses 1 mg, N = 9): 1 (1)
Feces discoloured: number of adverse events (number of subjects) (healthy subjects; multiple doses 1 mg, N = 9): 0 (0)
Headache: number of adverse events (number of subjects) (healthy subjects; multiple doses 1 mg, N = 9): 0 (0)
Memory impairment: number of adverse events (number of subjects) (healthy subjects; multiple doses 1 mg, N = 9): 0 (0)
Nightmare: number of adverse events (number of subjects) (healthy subjects; multiple doses 1 mg, N = 9): 1 (1)
Post-lumbar puncture syndrome: number of adverse events (number of subjects) (healthy subjects; multiple doses 1 mg, N = 9): 1 (1)
Postural orthostatic tachycardia syndrome: number of adverse events (number of subjects) (healthy subjects; multiple doses 1 mg, N = 9): 0 (0)
Sunburn: number of adverse events (number of subjects) (healthy subjects; multiple doses 1 mg, N = 9): 0 (0)
Abnormal dreams: number of adverse events (number of subjects) (healthy subjects; multiple doses 6 mg, N = 9): 0 (0)
Burning sensation: number of adverse events (number of subjects) (healthy subjects; multiple doses 6 mg, N = 9): 0 (0)
Constipation: number of adverse events (number of subjects) (healthy subjects; multiple doses 6 mg, N = 9): 1 (1)
Dizziness: number of adverse events (number of subjects) (healthy subjects; multiple doses 6 mg, N = 9): 0 (0)
Dysgeusia: number of adverse events (number of subjects) (healthy subjects; multiple doses 6 mg, N = 9): 0 (0)
Feces discoloured: number of adverse events (number of subjects) (healthy subjects; multiple doses 6 mg, N = 9): 2 (2)
Headache: number of adverse events (number of subjects) (healthy subjects; multiple doses 6 mg, N = 9): 0 (0)
Memory impairment: number of adverse events (number of subjects) (healthy subjects; multiple doses 6 mg, N = 9): 0 (0)
Nightmare: number of adverse events (number of subjects) (healthy subjects; multiple doses 6 mg, N = 9): 0 (0)
Post-lumbar puncture syndrome: number of adverse events (number of subjects) (healthy subjects; multiple doses 6 mg, N = 9): 0 (0)
Postural orthostatic tachycardia syndrome: number of adverse events (number of subjects) (healthy subjects; multiple doses 6 mg, N = 9): 0 (0)
Sunburn: number of adverse events (number of subjects) (healthy subjects; multiple doses 6 mg, N = 9): 0 (0)
Abnormal dreams: number of adverse events (number of subjects) (healthy subjects; multiple doses 26 mg, n = 9): 0 (0)
Burning sensation: number of adverse events (number of subjects) (healthy subjects; multiple doses 26 mg, n = 9): 0 (0)
Constipation: number of adverse events (number of subjects) (healthy subjects; multiple doses 26 mg, n = 9): 0 (0)
Dizziness: number of adverse events (number of subjects) (healthy subjects; multiple doses 26 mg, n = 9): 2 (2)
Dysgeusia: number of adverse events (number of subjects) (healthy subjects; multiple doses 26 mg, n = 9): 0 (0)
Feces discoloured: number of adverse events (number of subjects) (healthy subjects; multiple doses 26 mg, n = 9): 9 (9)
Headache: number of adverse events (number of subjects) (healthy subjects; multiple doses 26 mg, n = 9): 0 (0)
Memory impairment: number of adverse events (number of subjects) (healthy subjects; multiple doses 26 mg, n = 9): 1 (1)
Nightmare: number of adverse events (number of subjects) (healthy subjects; multiple doses 26 mg, n = 9): 0 (0)
Post-lumbar puncture syndrome: number of adverse events (number of subjects) (healthy subjects; multiple doses 26 mg, n = 9): 0 (0)
Postural orthostatic tachycardia syndrome: number of adverse events (number of subjects) (healthy subjects; multiple doses 26 mg, n = 9): 1 (1)
Sunburn: number of adverse events (number of subjects) (healthy subjects; multiple doses 26 mg, n = 9): 0 (0)
serious adverse events (healthy subjects; up to a single dose of 45 mg or multiple doses of 26 mg): no serious adverse events
EC50 ([1]; read-out: EC50 for inducing cytotoxicity in PDAPP neurons, MTT): > 100 µM
IC50 ([1]; read-out: PDAPP 1° Neuron Cytotox Relative IC50, n = 1/7): > 100 µM
hepatotoxicity (patients with mild AD): no evidence of hepatotoxicity
